The values that follow come from PMC5928661 (Molecular Medicine Reports, 2018).

One series concerns HepG2.A64 cells. The series can be described thus: Cell proliferation. Type of series: cell-based, human. To be noted: HepG2.A64, CCK-8, 96 h. In outline: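 HepG2-derived cells carrying ETV-resistant HBV, kept in DMEM with 10% FBS, penicillin-streptomycin and 300 µg/ml geneticin at 37°C, 5% CO2. Seeded at 3×10^3 cells/well; after 24 h, drug dilution series in conditioned medium were added and renewed every other day for 4 days. CCK-8 was added, then 1~4 h incubation and absorbance at 450 nm. Five replicates, three independent experiments; IC50 calculated.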

The test system of series [1] is wild-type HBV (HepG2.4D14 cells). The series can be described thus: Cell-based antiviral assay, supernatant HBV DNA by qPCR. The conditions noted are these: Hepatitis B virus, 96 h, read-out: EC50 against HBV.
The subject of series [2] is ETV-resistant HBV (HepG2.A64 cells). Described as above. The arrangement: species or system hepatitis B virus. To be noted: for EC50: Hepatitis B virus, HepG2.A64, 96 h, read-out: EC50 against HBV.
For another series, the target named is T1, MRP4 (HepG2.4D14 cells) (Homo sapiens, UniProt O15439).
T1 sequence (O15439 1-1325): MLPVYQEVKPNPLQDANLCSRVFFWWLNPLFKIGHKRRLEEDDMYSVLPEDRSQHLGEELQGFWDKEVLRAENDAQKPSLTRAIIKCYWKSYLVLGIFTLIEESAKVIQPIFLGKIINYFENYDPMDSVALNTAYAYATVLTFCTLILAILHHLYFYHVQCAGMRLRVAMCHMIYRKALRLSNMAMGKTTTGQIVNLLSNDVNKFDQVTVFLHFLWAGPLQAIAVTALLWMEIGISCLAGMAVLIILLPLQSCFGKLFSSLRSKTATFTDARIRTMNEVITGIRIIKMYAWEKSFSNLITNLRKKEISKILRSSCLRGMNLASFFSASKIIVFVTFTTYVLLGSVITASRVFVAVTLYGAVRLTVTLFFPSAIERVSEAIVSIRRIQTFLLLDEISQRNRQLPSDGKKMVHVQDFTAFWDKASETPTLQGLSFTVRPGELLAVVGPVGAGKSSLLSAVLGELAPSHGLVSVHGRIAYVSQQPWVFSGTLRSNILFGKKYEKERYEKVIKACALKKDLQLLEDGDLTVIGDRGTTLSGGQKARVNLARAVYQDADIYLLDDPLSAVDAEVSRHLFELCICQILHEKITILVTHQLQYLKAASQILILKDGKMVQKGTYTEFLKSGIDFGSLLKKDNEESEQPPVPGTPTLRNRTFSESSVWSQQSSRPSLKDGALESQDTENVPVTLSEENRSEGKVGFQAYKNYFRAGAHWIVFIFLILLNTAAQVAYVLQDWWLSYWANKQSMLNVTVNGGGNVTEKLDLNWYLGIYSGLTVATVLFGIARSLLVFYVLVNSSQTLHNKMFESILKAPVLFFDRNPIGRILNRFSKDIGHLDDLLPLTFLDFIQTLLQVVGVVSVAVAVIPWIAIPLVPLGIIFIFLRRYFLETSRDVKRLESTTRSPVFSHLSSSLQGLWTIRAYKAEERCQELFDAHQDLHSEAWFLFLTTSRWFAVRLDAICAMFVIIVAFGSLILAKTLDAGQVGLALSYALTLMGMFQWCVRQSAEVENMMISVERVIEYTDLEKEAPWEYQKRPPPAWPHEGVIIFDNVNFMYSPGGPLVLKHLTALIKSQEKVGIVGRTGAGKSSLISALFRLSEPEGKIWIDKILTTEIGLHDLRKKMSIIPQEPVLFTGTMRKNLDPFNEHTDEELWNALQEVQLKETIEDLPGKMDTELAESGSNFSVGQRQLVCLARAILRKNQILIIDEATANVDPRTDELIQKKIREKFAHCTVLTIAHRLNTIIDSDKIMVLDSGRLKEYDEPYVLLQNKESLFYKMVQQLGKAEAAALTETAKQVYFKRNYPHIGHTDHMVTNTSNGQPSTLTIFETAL
Type of series: in vitro ADME. To be noted: HepG2.4D14, drug 4 days, 5 µM MK571 48 h, LCMS.

The target in the next series is T2, MRP4 (HepG2.A64 cells) (Homo sapiens, UniProt O15439).
T2 sequence (O15439 1-1325): T1 sequence (O15439 1-1325)
Type of series: in vitro ADME. The conditions noted are these: HepG2.A64, drug 4 days, 5 µM MK571 4 h, LCMS.

Turning to `Nc1ccn([C@@H]2CS[C@H](CO)O2)c(=O)n1` [LAM, lamivudine], in the series with HepG2.A64 cells, the “Doses at which apparent cytotoxicity was observed” value (“Doses” for short) is listed as “above 10 µM”. The results for the EC50 in series [1] and in series [2] were 4.14 ± 0.03 µM and 5.94 ± 0.2 µM, respectively. The “Extracellular concentration in presence of MK571 vs control (absence of MK571)” value on MRP4 (HepG2.4D14 cells) and at MRP4 (HepG2.A64 cells) was “slightly reduced” throughout.
Regarding `C=C1[C@H](CO)[C@@H](O)C[C@@H]1n1cnc2c(=O)[nH]c(N)nc21` [ETV, entecavir], the “Doses” value in the series with HepG2.A64 cells is on record as “above 10 µM”. The EC50 in series [1] amounted to 0.13 ± 0.02 µM; in series [2] it was 6.28 ± 0.07 µM. Further, the “Extracellular concentration in presence of MK571 vs control (absence of MK571)” value at MRP4 (HepG2.4D14 cells) and on MRP4 (HepG2.A64 cells) was “slightly reduced” throughout.
In the case of `CN(C)C(=O)CCSC(SCCC(=O)O)c1cccc(/C=C/c2ccc3ccc(Cl)cc3n2)c1` (stereo not shown) [MK571, 3-([(3-(2-[7-chloro-2-quinolinyl]ethyl)phenyl]-[(3-dimethylamino-3-oxoporphyl)-thio)-methyl]-thio) propanoic acid], the “Doses” value with HepG2.A64 cells is “above 10 µM”.
`C[C@H](Cn1cnc2c(N)ncnc21)OCP(=O)(O)O` [TFV, tenofovir]: the “Doses” value in the series on HepG2.A64 cells is “above 10 µM”. Further, the EC50 in series [1] was 3.24 ± 0.01 µM; in series [2] it was 11.43 ± 0.09 µM. Moreover, in series [2] (HepG2.A64 vs HepG2.4D14), the “Fold resistance (mutant EC50 to wild-type EC50)” value is listed as 3.5 fold. The “Extracellular concentration in presence of MK571 vs control (absence of MK571)” value on MRP4 (HepG2.4D14 cells) and on MRP4 (HepG2.A64 cells) was “slightly reduced” in each case. The “Intracellular accumulation in presence of MK571 vs control (absence of MK571)” value at MRP4 (HepG2.4D14 cells) and on MRP4 (HepG2.A64 cells) was “markedly increased” in each case.

The EC50 is the concentration that produces a half-maximal response.
